Data reported in ChEMBL document CHEMBL4265879, “Novel, potent, selective and brain penetrant vasopressin 1b receptor antagonists” (Bioorg Med Chem Lett, 2018).
pIC50, pKi: −log10 of the molar value.

Tests used:
[1] = Intrinsic clearance in human liver microsomes; format: ADME, microsome; settings: read-out: CLH
Procedure, shortened: (§1)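 Intrinsic clearance was measured in human and rat liver microsomes, in µL/min/mg. Values are means of at least two experiments.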

[2] = Intrinsic clearance in rat liver microsomes; format: ADME, microsome; settings: read-out: CLH; procedure, shortened: as §1
[3] = molecular target: T1, Vasopressin V1b receptor (Homo sapiens, UniProt P47901); assay: Displacement of [3H]AVP from human vasopressin V1b receptor expressed in CHO cell membranes after 60 mins by TopCount microplate scintillation counting method
T1 sequence (P47901 whole entry): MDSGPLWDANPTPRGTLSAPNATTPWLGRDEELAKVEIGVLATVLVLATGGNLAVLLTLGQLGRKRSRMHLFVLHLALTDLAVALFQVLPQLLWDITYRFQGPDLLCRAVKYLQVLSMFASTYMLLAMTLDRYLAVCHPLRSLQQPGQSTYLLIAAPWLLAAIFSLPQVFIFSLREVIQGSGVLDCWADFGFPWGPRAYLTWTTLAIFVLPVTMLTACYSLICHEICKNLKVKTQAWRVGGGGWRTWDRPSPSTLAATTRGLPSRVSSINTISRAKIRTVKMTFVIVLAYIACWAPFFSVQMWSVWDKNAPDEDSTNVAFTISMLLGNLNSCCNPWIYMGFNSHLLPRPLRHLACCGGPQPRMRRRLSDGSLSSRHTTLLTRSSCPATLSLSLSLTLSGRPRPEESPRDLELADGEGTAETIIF

[4] = species on record: Homo sapiens; assay: Selectivity index, ratio of Ki for human oxytocin receptor to Ki for human vasopressin V1b receptor
Procedure, shortened: (§2)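 Selectivity was calculated from human receptor Ki values as Ki hOT/Ki hV1b or Ki hV1a/Ki hV1b. Each Ki is the mean of at least two experiments (MSR 2.8).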

[5] = species on record: Homo sapiens; assay: Selectivity index, ratio of Ki for human vasopressin V1a receptor to Ki for human vasopressin V1b receptor; procedure, shortened: as §2
[6] = Ratio of AUC in rat brain to plasma at 10 mg/kg, ip measured after 8 hrs; format: ADME, organism-based; settings: read-out: Ratio AUC
Procedure, shortened: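 Rats were dosed 10 mg/kg intraperitoneally. Brain and plasma AUC were taken over an 8 h period, and the brain:plasma ratio was calculated from them.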

[7] = Elimination half life in rat at 2 mg/kg, iv; format: ADME, organism-based; settings: in vivo, read-out: beta t1/2 (converted)
Procedure, shortened: (§3)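 Rat PK after a 2 mg/kg intravenous dose. Plasma clearance (L/h/kg), terminal half-life (h) and steady-state volume of distribution (L/kg) were derived.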

[8] = Clearance in rat plasma at 2 mg/kg, iv; format: ADME, organism-based; procedure, shortened: as §3
[9] = Volume of distribution at steady state in rat at 2 mg/kg, iv; format: ADME, organism-based; settings: in vivo, read-out: Vdss; procedure, shortened: as §3
[10] = Oral bioavailability in rat at 10 mg/kg; format: ADME, organism-based; settings: in vivo
Procedure, shortened: (§4)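 Rat oral dosing, at 10 or 5 mg/kg depending on compound. Oral bioavailability (%) was calculated.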

[11] = molecular target: Cytochrome P450 3A4 (Homo sapiens, UniProt P08684); assay: Inhibition of CYP3A4 in human liver microsomes in presence of NADPH and Luciferin BE 50; format: ADME
Chain of Cytochrome P450 3A4 (P08684 whole entry): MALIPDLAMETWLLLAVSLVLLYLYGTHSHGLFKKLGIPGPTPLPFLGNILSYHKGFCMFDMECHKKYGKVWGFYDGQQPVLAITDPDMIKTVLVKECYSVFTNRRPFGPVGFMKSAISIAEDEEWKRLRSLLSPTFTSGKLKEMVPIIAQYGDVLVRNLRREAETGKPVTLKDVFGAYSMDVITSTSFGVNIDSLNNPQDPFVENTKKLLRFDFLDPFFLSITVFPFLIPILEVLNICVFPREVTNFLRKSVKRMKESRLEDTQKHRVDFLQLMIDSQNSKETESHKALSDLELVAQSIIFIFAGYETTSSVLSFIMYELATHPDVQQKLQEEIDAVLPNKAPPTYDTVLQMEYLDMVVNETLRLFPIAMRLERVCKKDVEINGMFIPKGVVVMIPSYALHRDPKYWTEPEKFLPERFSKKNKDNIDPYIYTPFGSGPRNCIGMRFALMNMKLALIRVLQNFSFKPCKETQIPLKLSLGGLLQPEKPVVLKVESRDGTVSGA
Procedure, shortened: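 CYP3A4 inhibition by co-incubation in human liver microsomes with NADPH and luciferin-BE substrate, with 0.03 mg/mL noted. Result expressed as IC50.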

[12] = Oral bioavailability in rat at 5 mg/kg; format: ADME, organism-based; settings: in vivo; procedure, shortened: as §4

Compound	microsomal CLint [1] [µL/min/mg]	microsomal CLint [2] [µL/min/mg]	pKi [3]	Ratio Ki [4]	Ratio Ki [5]	further results
COc1ccc(S(=O)(=O)N2C(=O)C(c3ccccc3OC)(N3CCN(c4ccncc4)CC3)c3cc(C#N)ccc32)c(OC)c1 (configuration not stated)	43	296	7.23	–	–	–
COc1ccc(S(=O)(=O)N2C(=O)C(c3ccccc3OC)(N3CCN(c4cccnc4)CC3)c3cc(Cl)ccc32)cc1 (configuration not stated)	–	–	6.98	–	–	–
CCOc1ccc(OC)cc1C1(N2CCN(c3ccncc3)CC2)C(=O)N(S(=O)(=O)c2ccc(OC)cc2)c2ccc(C#N)cc21 (configuration not stated)	93	118	7.49	15	–	–
CCOc1nc(Cl)ccc1C1(N2CCN(c3ccnc(C)c3)CC2)C(=O)N(S(=O)(=O)c2ccc(OC)cn2)c2ccc(C#N)cc21 (racemic) [listing 1 of 2 here]	–	–	–	69	125	–
COc1ccccc1C1(N2CCN(c3cccnc3)CC2)C(=O)N(S(=O)(=O)c2ccccc2)c2ccc(Cl)cc21 (configuration not stated)	–	–	6.63	–	–	–
COc1ccc(S(=O)(=O)N2C(=O)C(c3cccnc3OC)(N3CCN(c4cccnc4)CC3)c3cc(Cl)ccc32)c(OC)c1 (configuration not stated)	19	84	7.35	–	0.1	–
CCOc1ccccc1C1(N2CCN(c3ccncc3)CC2)C(=O)N(S(=O)(=O)c2ccc(OC)cc2OC)c2ccc(C#N)cc21 (configuration not stated)	43	83	7.44	–	–	–
COc1ncccc1C1(N2CCN(c3cccnc3)CC2)C(=O)N(S(=O)(=O)c2cccc3cccnc23)c2ccc(C#N)cc21 (configuration not stated)	326	113	7.52	3	0.9	–
COc1ccc(S(=O)(=O)N2C(=O)C(c3cccnc3OC)(N3CCN(C)C(=O)C3)c3cc(Cl)ccc32)c(OC)c1 (configuration not stated)	99	113	6.72	–	–	–
COc1ncccc1C1(N2CCN(c3cccnc3)CC2)C(=O)N(S(=O)(=O)c2cccc3cccnc23)c2ccc(Cl)cc21 (configuration not stated)	554	156	7.82	2	0.5	–
COc1ccccc1C1(N2CCN(c3cccnc3)CC2)C(=O)N(S(=O)(=O)c2cccc3cccnc23)c2ccc(Cl)cc21 (configuration not stated)	360	359	8.10	10	3	–
CCOc1ccc(OC)cc1C1(N2CCN(c3ccncc3)CC2)C(=O)N(S(=O)(=O)c2ccc(OC)cc2OC)c2ccc(C#N)cc21 (configuration not stated)	23	41	7.68	6	21	Kp at 8 h [6]: 1.1; half-life [7]: 204 min; clearance [8]: 11.7 mL/min/kg; Vd [9]: 2.9 L/kg; bioavailability [10]: 22%
CCOc1nc(Cl)ccc1C1(N2CCN(c3ccncc3)CC2)C(=O)N(S(=O)(=O)c2ccc(OC)cn2)c2ccc(C#N)cc21 (configuration not stated)	39	63	8.96	201	325	pIC50 [11]: 7.00
CCOc1nc(Cl)ccc1C1(N2CCN(c3ccnc(C)c3)CC2)C(=O)N(S(=O)(=O)c2ccc(OC)cn2)c2ccc(C#N)cc21 (single isomer, unassigned; (+)) [listing 1 of 2 here]	7	22	9.05	–	–	Kp at 8 h [6]: 1; half-life [7]: > 360 min; clearance [8]: 15 mL/min/kg; pIC50 [11]: 5.70; Vd [9]: 12 L/kg; bioavailability [12]: 37%
COc1ccc(S(=O)(=O)N2C(=O)C(c3cccnc3OC)(N3CCNC(=O)C3)c3cc(Cl)ccc32)c(OC)c1 (configuration not stated)	–	–	5.87	–	–	–
CCOc1ccc(OC)cc1C1(N2CCN(c3ccncc3)CC2)C(=O)N(S(=O)(=O)c2ccc(OC)c3cccnc23)c2ccc(C#N)cc21 (configuration not stated)	33	15	8.70	4	84	–
COc1ccc(S(=O)(=O)N2C(=O)C(c3cc(OC)ccc3OC)(N3CCN(c4ccncc4)CC3)c3cc(C#N)ccc32)c(OC)c1 (configuration not stated)	50	58	7.89	2	2	–
CCOc1ccc(OC)cc1C1(N2CCN(c3ccncc3)CC2)C(=O)N(S(=O)(=O)c2ccc(F)c3cccnc23)c2ccc(C#N)cc21 (configuration not stated)	131	119	8.05	21	39	–
CCOc1nc(Cl)ccc1C1(N2CCN(c3ccnc(C)c3)CC2)C(=O)N(S(=O)(=O)c2ccc(OC)cn2)c2ccc(C#N)cc21 (racemic) [listing 2 of 2 here]	–	–	8.89	–	–	pIC50 [11]: 5.92
COc1ccc(S(=O)(=O)N2C(=O)C(c3ccccc3OC)(N3CCN(c4cccnc4)CC3)c3cc(Cl)ccc32)c(OC)c1 (configuration not stated)	41	348	7.74	0.9	0.8	–
CCOc1ccc(OC)cc1C1(N2CCN(c3ccncc3)CC2)C(=O)N(S(=O)(=O)c2ccc(OC)cn2)c2ccc(C#N)cc21 (configuration not stated)	45	290	8.70	230	216	–
COc1ccc(S(=O)(=O)N2C(=O)C(c3cccnc3OC)(N3CCN(c4cccnc4)C(=O)C3)c3cc(Cl)ccc32)c(OC)c1 (configuration not stated)	196	291	7.09	–	1	–
CCOc1nc(Cl)ccc1C1(N2CCN(c3ccncc3)CC2)C(=O)N(S(=O)(=O)c2ccc(OC)cc2OC)c2ccc(C#N)cc21 (configuration not stated)	23	–	7.35	–	–	–
CCOc1cc(OC)ccc1C1(N2CCN(c3ccncc3)CC2)C(=O)N(S(=O)(=O)c2ccc(OC)cc2OC)c2ccc(C#N)cc21 (configuration not stated)	63	34	8.00	3	34	–
CCOc1nc(Cl)ccc1C1(N2CCN(c3ccnc(C)c3)CC2)C(=O)N(S(=O)(=O)c2ccc(OC)cn2)c2ccc(C#N)cc21 (single isomer, unassigned; (+)) [listing 2 of 2 here]	–	–	–	65	78	–
COc1ccc(S(=O)(=O)N2C(=O)C(c3cccnc3OC)(N3CCN(C)C(=O)[C@H]3C)c3cc(Cl)ccc32)c(OC)c1 (some centres not stated)	51	78	7.39	–	1	–
COc1ccccc1C1(N2CCN(c3cccnc3)CC2)C(=O)N(S(=O)(=O)c2ccccc2OC)c2ccc(Cl)cc21 (configuration not stated)	93	442	7.33	–	–	–
CCOc1ncccc1C1(N2CCN(c3ccncc3)CC2)C(=O)N(S(=O)(=O)c2ccc(OC)cc2OC)c2ccc(C#N)cc21 (configuration not stated)	77	168	7.08	–	–	–
